This sample holds only a part of the variants without activity.
B1: tRNA (parent)
chain: GUUCCGUUGGCGUAAUGGUAACGCGUCUCCCUCCUAAGGAGAAGACUGCGGGUUCGAGUCCCGUACGGAACG

Variants of: B1
Experiment: yeast fitness relative to wild type (ratio to wild type); higher = fitter; tRNA-Arg(CCU), competitive growth, 37 C, YPD
Outline: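 Changes in genotype frequencies gave Darwinian fitness relative to wild type. Frequencies were read by 100-nucleotide paired-end sequencing of gene amplicons before and after pooled Saccharomyces cerevisiae strains, carrying tRNA-Arg(CCU) gene variants at the native locus, were competed in YPD at 37°C for 24 hours in six replicates. A genotype was kept only with ≥ 100 starting reads, and estimates < 0.5 were set to 0.5.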

**Q.** With GUUCCGUUGGCGUAAUGGUAACACGUCUCCCUCCUAAGGAGAAGACUGCGGGUCCGAGUCCCGUACGGAACG as the variant, how does the yeast fitness read?
**A.** 0.533

**Q.** With GUUCCGUUGGCGUAAUGGUAACGCGUCUCCCUCCUAAGGAGCAGACUACGGGUUCGAGUCCCGUACGGAACG as the variant, how does the yeast fitness read?
**A.** 1.07

**Q.** With GUUCCGUUGGCGUGAUGGUAACGCGUCUCCCUCCUAAGGAGAAGACUGCGGGUUCGACUCCCGUCCGGAACG as the variant, how does the yeast fitness read?
**A.** 0.593

**Q.** With GUUCCGUUGGCAUAAUGGUAACGCGUCUCCCUCCUACGGAGAAGACUGCGGGUUCGAGUCUCGUACGGAACG as the variant, how does the yeast fitness read?
**A.** ≤ 0.5

**Q.** With GUUCCGUUGGCGUAAUGGUACCGCGUCUCCCUCCUAAGGAGAAGACUGCGGGUUCGAGUCCCGUUCGCAACG as the variant, how does the yeast fitness read?
**A.** ≤ 0.5

**Q.** Which yeast fitness does the source give for GUUCCGUUGGCGUAUUGGUAACGCGUCUCCCUCCUAAGGAGAAGACUGGGGGUUCGAGUCCCGUACGGAACG here?
**A.** 0.671

**Q.** With GUUCCGUUGGCGUAAUGGUAACGCGUCCCCUUCCUCAGGACAAGACAGCGGGUUCGAGUCCCGUACGGAACG as the variant, how does the yeast fitness read?
**A.** ≤ 0.5

**Q.** For GUCCCGUUGGCGUAAUGGUCACCCGUCUCCCUCCUAAGGAGAAGACUGCGGGUUCCAGUCCCGUACGGAACG, which yeast fitness is on record?
**A.** ≤ 0.5

**Q.** For GUUCCGUUGGCGUAAUGGUAAUGCAUCUCCCUCCUAAGGAGAAGACUCCGGGUUCGGGUCCCGUACGGAACG, which yeast fitness is on record?
**A.** ≤ 0.5

**Q.** For GUUCCGUUGGCGUAAUGGUAACACGUCUCCCUCCGAAGGAGAAGACUGCGGGUUCGAAUCCCGUACGGAACG, which yeast fitness is on record?
**A.** ≤ 0.5

**Q.** With GUUCCGUUGGCGUAAUGGUAACGCGUCUCCUUCCUUAGGAGAAGCGUCCGGGUUCGAGUCCCGUACGGAACG as the variant, how does the yeast fitness read?
**A.** 0.53

**Q.** With GUUCCGUUGGCGUAAAGGUAACGCGUCUCCCUCCUGAGGAGAAGACUGCGAGUUCGAGUCCCGCGCGGAACG as the variant, how does the yeast fitness read?
**A.** ≤ 0.5

**Q.** Which yeast fitness does the source give for GUUCCGUUGGCGUGAUGGUAACGCGUCUCCCUCCUAAGGAGAAGACUCCGGGUUCGAGUCCUGUACGGAACG here?
**A.** 0.654

**Q.** With GUUCCGUUGGCGUAAUGGCAACGCGUCUCCUUCCUAAGGAGAAGACUGCGGGUUCAAGUCCCGUACGGAACG as the variant, how does the yeast fitness read?
**A.** 0.954

**Q.** Which yeast fitness does the source give for GUUCCGUUGGCGUAAUGGUAACGCGUCUCCCUCCUAAGGAGGAGACUACGGGUUCGAGUCCCGUACGCAUCG here?
**A.** ≤ 0.5

**Q.** For GUUCCGUUGGCGUGAUGGUAACGCGUCUCCCUCCUAAGGAGAAGACUGCGGCUUCGAGUCCCGUACGGAUCG, which yeast fitness is on record?
**A.** ≤ 0.5

**Q.** With GUUCCGUUGGCGUAAUGGUAACGCGUCUCCCUCCUAACGAGAAAACUGCGGGUUCGAGUCCCGUACGGAACG as the variant, how does the yeast fitness read?
**A.** 0.72

**Q.** With GUUCCGUUGGCGUAAUGGUCACGCGUCUCCCUCCUAAGGAGAAGACUGCGGGUUGGAGUCCCGUGCGGAACG as the variant, how does the yeast fitness read?
**A.** 0.53

**Q.** For GUUUCGUUGGCGUAAUGGUCACGCGUCUCCCUCCUAAGGAGAAGACUGUGGGUUCGAGUCACGUACGGAACG, which yeast fitness is on record?
**A.** ≤ 0.5

**Q.** Which yeast fitness does the source give for GUUCCGUUGGCGUAAUGGUAACGCGUCUGCCUCCUGAGGUGAAGACUGCGGGUUCGAGUCCCGUACGGAACG here?
**A.** ≤ 0.5

**Q.** With GUGCCGUUGGCGUAACGGUAACGCGUCUCCCUCCUAAGCAGAAGCCUGGGGGUUCGAGUCCCGUACGGUACG as the variant, how does the yeast fitness read?
**A.** ≤ 0.5

**Q.** With GUUCCGUUGGCGUAAUGGCAACGCGUGUCCGUCCUAAGCAGAAGACUGCGGGUUCGCGUCCCGUACGGAACG as the variant, how does the yeast fitness read?
**A.** ≤ 0.5

**Q.** For GAUCCGUUGGCGUAAUGGUAACGCGUCUCCCUCCUAAGGAGAAGACUCCGGGUUCGAGUCCCGUCCGGAACG, which yeast fitness is on record?
**A.** 0.593

**Q.** Which yeast fitness does the source give for GUUCCGUUGCCGUAAUGGUAACGUGUCUGCCUCCUAAGGAGAAGACUGCGGGUUCGAGUCCCGUACGGAACG here?
**A.** 0.638

**Q.** With GUUUCGUUGGCGUAAUGGUAACGCGUCUCCCUCCUAAGCAGAAGACUGCGGGUUCGAGUUCCGUACGGAACG as the variant, how does the yeast fitness read?
**A.** ≤ 0.5

**Q.** For GUUCCGUUGGCGUGAUGGUAACGCGUCUCCCUCCUAACGAGAAGACUGCGGGUUCGAGUCCCGUCCGGAACG, which yeast fitness is on record?
**A.** ≤ 0.5

**Q.** With GUUCCGUUGGCGUAAUGGUAACGCGUCUCCGUCCUAAGGACAAGACUGCCGGUUCGAGUCCCGUACGGAACG as the variant, how does the yeast fitness read?
**A.** 0.533

**Q.** With GUUCCGUUGGGGUAAUGGUAGCCCGUCUCACUCCUAAGGAGAAGACUGCGGGUUCGAGUCCCGUACGGAACG as the variant, how does the yeast fitness read?
**A.** 0.733

**Q.** Which yeast fitness does the source give for GUUCCGUUGGUGUAAUGGUAACGCGUCUCUCUCCUAACGAGAAGACUGCGGGUUCGAGUCCCGUGCGGAACG here?
**A.** 0.506

**Q.** For GUUCCGUUAGCGUAAUGGUAACGCGUCUCCCUCCUAAGGAGAAGACUGCGGGUUCGAGACCCGUACGGGACG, which yeast fitness is on record?
**A.** 0.697

**Q.** Which yeast fitness does the source give for GUUACGUUGGCGUAAUGGUAACGCGUCUCCCUCCUAAGGAGAAGACAGCGGGUUCGAGUCUCGUACGGAACG here?
**A.** 0.545

**Q.** Which yeast fitness does the source give for GUUCCGUUGGCGUAAUGGUAACGCGUCUCCCUCCGAAGGAGAAGACUGCGGGUUCGAGUCCCGUACGCAACG here?
**A.** 0.619

**Q.** With GUUCCGUUGGCGUACUGGUAACGCGUCUUCUUCCUAAGGAGAAGACUGCGGGUUCGAGUCCCGUACGGAACG as the variant, how does the yeast fitness read?
**A.** ≤ 0.5

**Q.** With GUUGCGUUGGAGUAAUGGUAACGCGUCUCCCACCAAAGGAGAAGACUGUGGGUUCGAGGCCCGUACUGAACG as the variant, how does the yeast fitness read?
**A.** ≤ 0.5

**Q.** Which yeast fitness does the source give for GUUCCGUUGGCGUAAUGGUAACGCGUGACCCUCCUAAGGAGAAGACUGCGGGUUCGAGUCCCGUACGGAACG here?
**A.** 0.596

**Q.** For GUUCCGUAGGCGUAAUGGUAACGCGUCUCCCUCUUAAGGAGAUGACUGCGGGUUCGAGCCCCGUACGGAACG, which yeast fitness is on record?
**A.** 0.619

**Q.** With GUUUCGUUGGCGUAAUGGUAACGAGUCUCCCUCCUAAGGAGAAGACUGCGGGUUCGAGUGCCGUAUGGAACG as the variant, how does the yeast fitness read?
**A.** ≤ 0.5

**Q.** For GUUCAGUUGGCGUAAUGGUAACGCGUCUCCCUCCCAAGGAGAAAACUCCGGGUUGGAGUCCCGUACGGUACG, which yeast fitness is on record?
**A.** 0.56

— the RNAGym collection of RNA variant scans (doi:10.1126/science.aae0568)
